How the values were obtained:
[1] = Cytotoxicity against hepatocytes (unknown origin) assessed as cell growth by MTT assay relative to control; assay type: cell-based, Hepatocyte; design: concentration or dose not given beside the values
[2] = Antiproliferative activity against human GURAV cells assessed as cell growth inhibition; assay type: functional
How it was run: (§1)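 Cell lines screened for growth inhibition and GI₅₀ derived. Each value is the mean of 3 independent experiments.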

K562 = assay: Antiproliferative activity against human K562 cells assessed as cell growth inhibition; assay type: functional; how it was run: as §1
PC-3 = assay: Antiproliferative activity against human PC-3 cells assessed as cell growth inhibition; assay type: functional; how it was run: as §1
KB = assay: Antiproliferative activity against human KB cells assessed as cell growth inhibition; assay type: functional; how it was run: as §1
MCF7 = assay: Antiproliferative activity against human MCF7 cells assessed as cell growth inhibition; assay type: functional; how it was run: as §1
HOP-62 = assay: Antiproliferative activity against human HOP-62 cells assessed as cell growth inhibition; assay type: functional; how it was run: as §1
A549 = assay: Antiproliferative activity against human A549 cells assessed as cell growth inhibition; assay type: functional; how it was run: as §1
NCI-H226 = assay: Antiproliferative activity against human NCI-H226 cells assessed as cell growth inhibition; assay type: functional; how it was run: as §1
Jurkat = assay: Antiproliferative activity against human Jurkat cells assessed as cell growth inhibition; assay type: functional; how it was run: as §1
U-937 = assay: Antiproliferative activity against human U-937 cells assessed as cell growth inhibition; assay type: functional; how it was run: as §1
HL-60 = assay: Antiproliferative activity against human HL-60 cells assessed as cell growth inhibition; assay type: functional; how it was run: as §1
MOLT-4 = assay: Antiproliferative activity against human MOLT-4 cells assessed as cell growth inhibition; assay type: functional; how it was run: as §1

GI50 (K562) [µM] | GI50 (PC-3) [µM] | GI50 (KB) [µM] | GI50 (MCF7) [µM] | GI50 (A549) [µM] | GI50 (NCI-H226) [µM] | GI50 (Jurkat) [µM] | GI50 (U-937) [µM] | GI50 (HL-60) [µM] | GI50 (MOLT-4) [µM] | SMILES | viability [1] [%] | GI50 [2] [µM] | GI50 (HOP-62) [µM]
 |  |  |  |  |  |  |  |  |  | O=C1NC(=O)/C(=C/c2ccc(OCC(=O)N3C(=O)c4ccccc4S3(=O)=O)cc2)S1 | > 70 |  | 
29.5 | > 100 | > 100 | 72.5 |  |  |  |  |  |  | O=C(COc1ccc(/C=C2\SC(=O)NC2=O)cc1)Nc1ccc([N+](=O)[O-])cc1 | > 70 | > 100 | > 100
 |  |  |  | > 100 | 82.1 |  |  |  |  | O=C1NC(=O)/C(=C/c2ccc(OCC(=O)N3c4ccccc4Sc4ccccc43)cc2)S1 | > 70 |  | 
< 0.1 | < 0.1 | < 0.1 | < 0.1 |  |  |  |  |  |  | COc1cccc2c1C(=O)c1c(O)c3c(c(O)c1C2=O)C[C@@](O)(C(=O)CO)C[C@@H]3O[C@H]1C[C@H](N)[C@H](O)[C@H](C)O1 [DOXORUBICIN] |  | < 0.1 | < 0.1
6.7 | > 100 | > 100 | 61.7 |  |  | 21.9 | 60 | 97.6 | > 100 | O=C(COc1ccc(/C=C2\SC(=O)NC2=O)cc1)Nc1c(Cl)cccc1Cl | > 70 | 56.8 | > 100
19.6 | > 100 | 99.6 | 61.8 |  |  |  |  |  |  | Cc1ccc(NC(=O)COc2ccc(/C=C3\SC(=O)NC3=O)cc2)cc1Cl | > 70 | 71.4 | > 100
 |  |  |  |  |  |  |  |  |  | O=C(COc1ccc(/C=C2\SC(=O)NC2=O)cc1)Nc1ccccn1 | > 70 |  | 
16.3 | > 100 | 78.6 | 67.4 |  |  |  |  |  |  | O=C(COc1ccc(/C=C2\SC(=O)NC2=O)cc1)Nc1ccc(C(F)(F)F)cc1Cl | > 70 | 99.3 | > 100
23.1 | > 100 | > 100 | 57.3 |  |  |  |  |  |  | O=C(COc1ccc(/C=C2\SC(=O)NC2=O)cc1)Nc1c(F)cc(Br)cc1F | > 70 | 64.1 | 75.2
17.6 | > 100 | > 100 | 74.5 |  |  |  |  |  |  | O=C(COc1ccc(/C=C2\SC(=O)NC2=O)cc1)Nc1ccccc1 | > 70 | 57 | > 100
 |  |  |  | 88.7 | 57.8 |  |  |  |  | Cc1cnc(NC(=O)COc2ccc(/C=C3\SC(=O)NC3=O)cc2)s1 | > 70 |  | 
 |  |  |  |  |  |  |  |  |  | CCCCC1=NC2(CCCC2)C(=O)N1NC(=O)COc1ccc(/C=C2\SC(=O)NC2=O)cc1 | > 70 |  | 
45.8 | > 100 | > 100 | 61.2 |  |  |  |  |  |  | Cc1cccc2sc(NC(=O)COc3ccc(/C=C4\SC(=O)NC4=O)cc3)nc12 | > 70 | 58.7 | > 100
